A selection: hits, their analogues and other compounds. The true share with any hit is near 1.9%.
SUMO1-SIM PPI = modulators of human SUMO1-mediated protein-protein interactions; SUMO1 binding to a labelled peptide, TR-FRET, 1 h; 0.33% of 360,000 active; inhibition, % at 20 µM; in the data active means inhibition above about 37%
Target sequence (P63165 whole entry, looked up): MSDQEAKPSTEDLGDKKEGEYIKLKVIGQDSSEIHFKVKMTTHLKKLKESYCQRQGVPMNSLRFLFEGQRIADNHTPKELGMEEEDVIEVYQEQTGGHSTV
STEP inh = blocks human striatal-enriched tyrosine phosphatase. inhibition, % at 20 µM. AID 588621. P54829. recombinant STEP, OMFP fluorogenic substrate, fluorescence. 0.25% of 360,000 active;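 active means inhibition at 20 µM, scaled per plate between control wells, above about 37%, limit read from the data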;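 further: 0% = DMSO with enzyme and substrate and 100% = substrate only without enzyme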
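System: STEP (striatal-enriched tyrosine phosphatase) enzyme, cell-free; medium: Bis-Tris pH 6.0 buffer with DTT, detergent; dosing: 20 µM, 1% DMSO; times: reaction 20 min, ambient temperature; detection: fluorescence, 480/540 nm; read-out basis: normalized % inhibition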
DNMT1 block = inhibitors of human DNMT1; inhibition (reported as % activation of signal), % at 10 µM; 0.83% of 360,000 active; DNMT1 molecular beacon, Hinp1I cleavage, fluorescence; P26358; in the data active means inhibition above about 50%
Scp1 inh = blocks human Scp-1 phosphatase activity; Q9GZU7; Recombinant Scp1, phosphopeptide, malachite green phosphate absorbance; inhibition, % at 20 µM; 0.88% of 340,000 active; AID 493091;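 active means inhibition above about 50% at 20 µM, limit read from the data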;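 further: plate controls were DMSO wells with enzyme for no effect and wells lacking enzyme for full effect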
Target sequence (Q9GZU7 76-261 limits assumed): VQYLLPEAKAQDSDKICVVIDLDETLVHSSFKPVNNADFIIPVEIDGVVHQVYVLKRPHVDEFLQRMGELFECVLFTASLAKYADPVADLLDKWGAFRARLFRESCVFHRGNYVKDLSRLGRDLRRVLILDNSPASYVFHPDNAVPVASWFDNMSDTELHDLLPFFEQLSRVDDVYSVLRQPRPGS
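Test system – truncated SCP-1 phosphatase (76-261aa) · Reagent – Phosphorylated 17-residue peptide substrate · Incubation – 45 min room-temperature reaction, 5 min colour, 30 min stabiliser · Detection – colorimetric phosphate reagent with accelerator and stabiliser, absorbance at 630 nm · Measure – % inhibition at 20 µM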
CSN deneddyl inh = CSN deneddylation inhibition. Q92905. Purified CSN, SCF-Nedd8-OG deneddylation, fluorescence polarization. inhibition, % at 12.5 µM. 0.38% of 360,000 active. AID 651999;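 active means pattern-corrected inhibition above about 35%, with an unprinted fluorescence ratio check between 0.5 and 1.5, limit read from the data, passing the limit was not always enough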;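 further: 0% = enzyme with substrate and 100% = substrate without enzyme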
Target sequence (Q92905 whole entry, looked up, one chain of several): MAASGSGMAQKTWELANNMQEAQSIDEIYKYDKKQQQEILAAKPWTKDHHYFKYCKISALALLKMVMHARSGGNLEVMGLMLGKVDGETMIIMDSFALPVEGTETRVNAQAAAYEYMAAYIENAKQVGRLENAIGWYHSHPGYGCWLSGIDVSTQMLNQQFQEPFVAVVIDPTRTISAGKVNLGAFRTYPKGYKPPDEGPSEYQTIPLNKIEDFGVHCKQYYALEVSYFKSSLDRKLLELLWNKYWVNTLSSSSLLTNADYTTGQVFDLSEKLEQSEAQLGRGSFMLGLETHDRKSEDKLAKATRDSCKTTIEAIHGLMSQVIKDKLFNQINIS
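Assay system: HEK293T-derived human Csn5 enzyme; quantity: 0.24 nM enzyme; medium: Tris/NaCl/DTT buffer, pH 7.5; also added: substrate SCFSkp2-Nedd8OG, 10 nM; doses: 12.5 µM compound; schedule: 90 min reaction at room temperature; signal: FP; read-out: % inhibition of substrate cleavage by Csn5; benchmarks: substrate-only high control, full reaction low control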
LMPTP inh = LMPTP (human) inhibition | 0.22% of 360,000 active | recombinant LMPTP-A, OMFP fluorogenic substrate, fluorescence intensity | inhibition, % at 20 µM;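 active means compounds that cut the enzyme signal by at least half of the control window in the single-dose screen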;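 further: plate controls were DMSO wells with enzyme plus substrate for no effect and substrate without enzyme for full effect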
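Buffer or medium: Bis-Tris pH 6.0, DTT, detergent; Assay system: LMPTP-A enzyme; Quantity: 0.625 nM enzyme; Detection: endpoint fluorescence intensity; Times: 50 min dark incubation at room temperature; Controls: substrate-only low control, DMSO enzyme-plus-substrate high control; Doses: single 20 µM dose; Read-out: percent inhibition versus substrate-only and uninhibited controls; Reagent: 400 µM OMFP.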
Scp1 confirm = Scp-1 (human) inhibition, single-dose confirmed | shares compounds with Scp1 inh | recombinant SCP-1 catalytic domain, phosphate release, malachite green absorbance | inhibition, % at 20 µM | 61% of 2,500 active | AID 540281;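 further: plate controls were DMSO with enzyme for no effect and buffer wells lacking enzyme for full effect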
MG interference = interferes with malachite green readout, flagging false Scp-1 hits; apparent inhibition (interference), % at 20 µM; shares compounds with Scp1 inh; Colorimetric interference counterscreen, malachite green absorbance 630 nm; 2,500 tested, under 10 active;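 further: compounds added after enzyme reaction finished so only phosphate colour detection is probed; plate controls were DMSO wells with completed Scp-1 reaction for no effect and substrate wells lacking enzyme for full effect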
Scp1 DSF = binds human Scp-1, shifting its melting temperature. 25% of 1,500 active. thermal shift relative to vanadate control, % at 40 µM. Recombinant SCP1, Sypro Orange thermal shift Tm. shares compounds with Scp1 inh;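 active means substances whose mean melting-temperature shift, as a percentage of the reference inhibitor's shift, reaches about 5.3%, limit read from the data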;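 further: 0% = Tm of DMSO wells and 100% = Tm with sodium orthovanadate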
Numbers without * were called inactive; nt = not tested or not shown.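 How the source made its calls, unless noted: active means inhibition of at least 30% at 20 µM; inactive means the rest.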

SMILES	SUMO1-SIM PPI	STEP inh	DNMT1 block	Scp1 inh	CSN deneddyl inh	LMPTP inh	Scp1 confirm	MG interference	others
Cc1noc(C)c1S(=O)(=O)N(CC(=O)NC(C)c1ccccc1)c1ccc(C(C)C)cc1 (stereo not drawn)	-0.4	0.3	-2.7	-4.7	1.4	2.0	nt	nt
CCN1CCc2c(sc(NC(=O)Nc3ccc(Cl)c(Cl)c3)c2C(N)=O)C1	3.9	-390.2	4.0	-5.2	-70.3	-0.7	nt	nt
Cc1cc2ccccn2c1C(=O)c1ccc(N/N=C/c2ccc(C(=O)O)cc2)c([N+](=O)[O-])c1	103.7*	99.4*	88.1*	114.4*	1.7	8.3	70.1*	-19.4	Scp1 DSF=6.4*
CCSc1nnc(NC(=O)C2CCCCC2)s1	-1.7	-3.7	0.6	-1.3	-1.5	-0.9	nt	nt
CC(Oc1ccccc1Cl)C(=O)Nc1ccc(S(=O)(=O)N2CCCC2)cc1 (stereo not drawn)	-0.9	-0.6	2.2	-7.6	1.7	0.9	nt	nt
Cc1cc(C(=O)N/N=C/c2ccc(-c3ccccc3Cl)o2)n[nH]1	0.1	10.3	35.9	60.0*	-10.2	15.5	57.6*	-16.7	Scp1 DSF=-7.6
CC(C)NC(=O)N(C)C[C@@H]1Oc2ccc(NC(=O)CCN3CCOCC3)cc2CC(=O)N([C@@H](C)CO)C[C@@H]1C	3.7	-0.6	4.8	51.5*	12.7	-1.9	18.6	-13.7
Cn1c(N2CCC(C(N)=O)CC2)nc2c1c(=O)n(Cc1ccc(Br)cc1)c(=O)n2C	3.1	5.3	-6.8	-8.0	2.8	0.9	nt	nt
Nn1c(SCC(=O)Nc2ccc3c(c2)OCCO3)nnc1C(F)(F)F	0.3	0.4	1.5	99.6*	-2.5	-4.0	10.0	0.3
CC(C)OCCCn1c(=O)c2ccccc2n2c(CCC(=O)N3CCN(c4ccccn4)CC3)nnc12	2.1	-4.2	-1.5	-6.3	-0.2	0.2	nt	nt
Cc1cc(C(=O)Nc2ccccc2C(=O)O)ccc1NC(=O)COc1ccccc1Cl	19.1	22.0	0.9	80.0*	1.4	11.1	51.9*	1.2	Scp1 DSF=6.7*
COc1cccc(CNC(=O)Cn2cccc2)c1	-2.3	-3.0	0.8	5.5	2.2	-0.8	nt	nt
CCCOc1ccc(C(=O)c2ccccc2C(=O)O)cc1OCCC	-3.2	-0.2	0.1	-7.4	1.7	-0.7	nt	nt
COCCNC(=O)C1(C)CCCN(C(=O)c2ccc3snnc3c2)C1 (stereo not drawn)	1.1	-0.7	-2.8	nt	0.7	-2.2	nt	nt
CC(C)OC(=O)CC1C(=O)NCCN1C(=S)NC(=O)CCc1ccccc1 (stereo not drawn)	2.0	-2.3	4.0	-6.5	0.4	-0.6	-15.7	-16.2
COc1ccc(/C=C(/NC(=O)c2ccc(C)cc2)C(=O)NCc2ccncc2)cc1	-4.1	-1.6	3.8	-6.2	6.0	-1.6	nt	nt
Cc1cc(C(=O)N/N=C/C=C/c2ccc(Br)cc2)n[nH]1	-0.1	28.9	11.8	52.0*	-0.1	33.5	64.8*	-4.3	Scp1 DSF=-8.1
Cc1c(/C=N\NC(=O)c2cccc(F)c2)cnn1C	0.4	1.8	3.6	-7.6	1.4	-1.7	nt	nt
CC(C)NC(=O)C(=O)Nc1ccc2c(c1)N(S(=O)(=O)c1cccs1)CCC2	-2.8	-0.6	-3.7	-11.8	2.7	0.5	nt	nt
O=C(Cn1cnc2sc(-c3ccccc3)cc2c1=O)NCc1ccccc1	-7.3	0.8	10.6	83.5*	10.2	6.7	62.3*	-16.7	Scp1 DSF=-28.1
Fc1cc(F)cc(-c2c(-c3ccccc3)ncc3ccc(F)cc23)c1	6.9	0.3	27.1	85.1*	-2.9	4.2	38.4*	-12.6	Scp1 DSF=-25.0
COc1ccccc1C/C(N)=N/OC(=O)COc1ccc(C)cc1	-3.3	-2.9	-0.6	-5.4	2.2	1.6	nt	nt
CCOC(=O)c1[nH]c(C)c(C(=O)NCc2ccco2)c1C	1.0	5.1	2.7	63.8*	2.9	-0.4	-8.4	-15.8
O=C(CNC1CCCCCC1)Nc1ccccc1N1CCCCC1	-1.1	0.6	0.1	89.9*	7.4	-0.3	-9.0	-10.9
C/C(N)=C(/C#N)C(=O)CSc1nc2ccccc2c(=O)n1Cc1ccc(C)cc1	6.8	-0.2	8.3	0.4	-6.9	3.1	nt	nt
SMILES	SUMO1-SIM PPI	STEP inh	DNMT1 block	Scp1 inh	CSN deneddyl inh	LMPTP inh	Scp1 confirm	MG interference	others
COc1ccc(C(=O)CSc2nnc(-c3ccco3)n2C)cc1	0.9	2.2	-1.7	0.2	1.9	-0.9	nt	nt
O=C(O)c1ccccc1NS(=O)(=O)c1ccc(NN=Cc2ccccc2F)c([N+](=O)[O-])c1	2.3	3.0	-7.8	43.5	-0.3	3.9	nt	nt
O=c1c2ccccc2oc2nc(-c3ccco3)n(Cc3ccccc3)c(=O)c12	-17.5	1.5	8.2	50.1*	5.0	2.1	55.7*	-0.8	Scp1 DSF=-0.7
CC#Cc1cc2c(cc1O)CCC1C2CCC2(C)C(O)CCC12 (stereo not drawn)	-0.4	0.0	-13.8	-10.4	7.5	-0.8	nt	nt
O=C(COC(=O)c1ccc(S(=O)(=O)NCc2ccco2)cc1)Nc1ccc(Cl)cn1	9.3	4.3	40.3	60.4*	47.6*	9.2	64.5*	-10.6	Scp1 DSF=6.4*
CCCSC1=N/C(=C\c2ccc([N+](=O)[O-])o2)C(=O)S1	61.8*	30.7	93.4*	60.0*	39.1	45.1	71.8*	-16.7	Scp1 DSF=11.3*
O=C(O)CCCN1C(=O)/C(=C/c2ccncc2)SC1=S	-26.9	1.0	1.2	5.8	1.4	-1.4	nt	nt
CSc1ccccc1NC(=O)c1cc2ncc(Br)cn2n1	-4.7	3.0	21.9	60.0*	2.3	2.1	50.3*	-12.8	Scp1 DSF=-2.8
CCOC(=O)C(C(=O)Nc1ccccn1)C1CCCCC1 (stereo not drawn)	-2.5	4.2	-1.8	50.3*	3.9	-0.3	76.7*	-10.1	Scp1 DSF=-3.9
CN(O)/C=C1\C(=O)Nc2ccccc21	-7.7	1.1	-1.5	64.8*	-2.5	-0.3	-0.2	-6.8
CCOC(=O)C1CCN(C(=O)CCn2c(=O)[nH]c3ccccc3c2=O)CC1	1.0	-1.0	0.0	12.9	-3.3	-1.2	nt	nt
O=C(NNC(=O)c1ccc(Cl)cc1Cl)c1ccc2ccccc2c1	-7.6	9.6	13.1	50.0	1.0	11.4	-4.9	-9.3
COc1cccc(-c2nn(-c3ccccc3)cc2CO)c1	-2.0	0.4	-7.6	-7.6	-1.7	0.9	nt	nt
